According to ChEMBL document CHEMBL4813988, “Design and synthesis of N-(3-sulfamoylphenyl)amides as Trypanosoma brucei leucyl-tRNA synthetase inhibitors” (Eur J Med Chem, 2021):
pIC50: −log10 of the molar value.

Assays:
[1] = Inhibition of Trypanosoma brucei LeuRS expressed in Escherichia coli BL21 (DE3)-RIPL cells preincubated for 20 mins in presence of [14C]leucine followed by incubation with ATP for 15 mins by liquid scintillation counting method
[2] = tested on: Trypanosoma brucei brucei; experiment: Antitrypanosomal activity against bloodstream form of Trypanosoma brucei brucei 221 assessed as parasite growth inhibition incubated for 72 hrs by resazurin staining based assay; assay type: functional, organism-based; conditions: Trypanosoma brucei, 221, 72 h
Outline: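 Trypanosomes kept in log phase in complete HMI-11 by subculture every 2-3 days, counted by hemocytometer, plated at final 1.0 × 10⁵/mL with serially DMSO-diluted compound (final 0.4% DMSO), triplicate wells. 72 h at 37 °C, 5% CO₂; resazurin added, further 5 h. Fluorescence ex 544/em 590 nm; triplicates averaged, IC₅₀ from sigmoidal dose-response fit.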

Trypanosoma brucei = experiment: Potency index, ratio of IC50 of ZCL539 to IC50 of compound for inhibition of Trypanosoma brucei LeuRS expressed in Escherichia coli BL21 (DE3)-RIPL cells preincubated for 20 mins in presence of [14C]leucine followed by incubation with ATP for 15 mins by liquid scintillation counting method; conditions: time 35.0 min

Work on `Cc1ccc(C(=O)Nc2cccc(S(=O)(=O)NC(=O)[C@@H](N)CC(C)C)c2)cc1` yielded a pIC50 [1] of 4.85.
Compound `CC(C)C[C@H](N)C(=O)NS(=O)(=O)c1cccc(NC(=O)c2ccc(Cl)cc2)c1` has a pIC50 [1] of 5.31.
`CC(C)C[C@H](N)C(=O)NS(=O)(=O)c1cccc(NC(=O)c2ccc([N+](=O)[O-])cc2)c1` gave a pIC50 [1] of 4.83.
`CC(C)C[C@H](N)C(=O)NS(=O)(=O)c1cccc(NC(=O)c2ccc(Br)cc2)c1` showed a pIC50 [1] of 5.28.
Work on `COc1ccc(C(=O)Nc2cccc(S(=O)(=O)NC(=O)[C@@H](N)CC(C)C)c2)cc1OC` yielded a pIC50 [1] of 6.18.
With `Cc1cccc(C(=O)Nc2cccc(S(=O)(=O)NC(=O)[C@@H](N)CC(C)C)c2)c1` the pIC50 [1] was 5.02.
Compound `CC(C)C[C@H](N)C(=O)NS(=O)(=O)c1cccc(NC(=O)c2ccc(OC(C)C)cc2)c1` has a pIC50 [1] of 5.41.
With `COc1cc(C(=O)Nc2cccc(S(=O)(=O)NC(=O)[C@@H](N)CC(C)C)c2)cc(OC)c1OC` the pIC50 [1] was 5.83.
Compound `Cc1cccc(C(=O)Nc2ccc(S(=O)(=O)NC(=O)[C@@H](N)CC(C)C)cc2)c1` has a pIC50 [1] of 4.22.
`CC(C)C[C@H](N)C(=O)NS(=O)(=O)c1cccc(NC(=O)c2ccc(O)cc2)c1` gave a pIC50 [1] of 6.52.
With `Cc1ccccc1C(=O)Nc1cccc(S(=O)(=O)NC(=O)[C@@H](N)CC(C)C)c1` the pIC50 [1] was 4.84.
In the case of `Cc1ccc(C(=O)Nc2ccc(S(=O)(=O)O)c3cc(S(=O)(=O)O)cc(S(=O)(=O)O)c23)cc1NC(=O)c1cccc(NC(=O)Nc2cccc(C(=O)Nc3cc(C(=O)Nc4ccc(S(=O)(=O)O)c5cc(S(=O)(=O)O)cc(S(=O)(=O)O)c45)ccc3C)c2)c1` [SURAMIN], the IC50 [2] was 7 ng/mL.
In the case of `COc1ccc(C(=O)Nc2cccc(S(=O)(=O)NC(=O)[C@@H](N)CC(C)C)c2)cc1`, the pIC50 [1] was 6.62 and the Ratio IC50 (Trypanosoma brucei) was > 700.
With `CC(C)C[C@H](N)C(=O)NS(=O)(=O)c1cccc(NC(=O)c2cccs2)c1` the pIC50 [1] was 5.21.
In the case of `CC(C)C[C@H](N)C(=O)NS(=O)(=O)c1cccc(NC(=O)c2cccc(Oc3ccccc3)c2)c1`, the pIC50 [1] was 5.07.
Work on `Cc1ccc(C(=O)Nc2ccc(S(=O)(=O)NC(=O)[C@@H](N)CC(C)C)cc2)cc1` yielded a pIC50 [1] of 4.41.
`CC(C)C[C@H](N)C(=O)NS(=O)(=O)c1cccc(NC(=O)c2ccc(-c3ccccc3)cc2)c1` showed a pIC50 [1] of 5.24.
Work on `CC(C)C[C@H](N)C(=O)NS(=O)(=O)c1cccc(NC(=O)c2ccco2)c1` yielded a pIC50 [1] of 5.43.
For `COc1ccc(-c2cccc(C(=O)Nc3cccc(S(=O)(=O)NC(=O)[C@@H](N)CC(C)C)c3)c2)cc1`, the pIC50 [1] was 5.74.
`CC(C)C[C@H](N)C(=O)NS(=O)(=O)c1cccc(NC(=O)OCc2ccccc2)c1` gave a pIC50 [1] of 5.40.
`CCOc1ccc(C(=O)Nc2cccc(S(=O)(=O)NC(=O)[C@@H](N)CC(C)C)c2)cc1` gave a pIC50 [1] of 6.30.
With `CC(C)C[C@H](N)C(=O)NS(=O)(=O)c1cccc(NC(=O)c2ccccc2[N+](=O)[O-])c1` the pIC50 [1] was 4.94.
`COc1cccc(C(=O)Nc2cccc(S(=O)(=O)NC(=O)[C@@H](N)CC(C)C)c2)c1` showed a pIC50 [1] of 5.62.
`CCCCOc1ccc(C(=O)Nc2cccc(S(=O)(=O)NC(=O)[C@@H](N)CC(C)C)c2)cc1` showed a pIC50 [1] of 6.10.
`CC(C)C[C@H](N)C(=O)Nc1ccc(S(=O)(=O)NC(=O)[C@@H](N)CC(C)C)cc1` gave a pIC50 [1] of 3.97.
With `NS(=O)(=O)c1ccc(NC(=S)NC(=O)COc2ccc(Br)cc2Cl)cc1` the pIC50 [1] was 3.76.
`CC(C)C[C@H](N)C(=O)NS(=O)(=O)c1cccc(NC(=O)c2cccc(-c3ccccc3)c2)c1` showed a pIC50 [1] of 5.44.
Work on `N=C(N)c1ccc(OCCCCCOc2ccc(C(=N)N)cc2)cc1` [PENTAMIDINE] yielded an IC50 [2] of 9 ng/mL.
In the case of `CC(C)C[C@H](N)C(=O)NS(=O)(=O)c1cccc(NC(=O)c2cccc([N+](=O)[O-])c2)c1`, the pIC50 [1] was 5.07.
`CC(C)C[C@H](N)C(=O)NS(=O)(=O)c1cccc(NC(=O)c2ccc(Oc3ccccc3)cc2)c1` showed a pIC50 [1] of 5.89.
`CC(C)C[C@H](N)C(=O)NS(=O)(=O)c1cccc(NC(=O)c2ccc(OCc3ccccc3)cc2)c1` showed a pIC50 [1] of 6.60, a Ratio IC50 (Trypanosoma brucei) of 700 and a pIC50 [2] of 4.16.
`CC(C)C[C@H](N)C(=O)NS(=O)(=O)c1ccc(NC(=O)c2ccc(Br)cc2)cc1` showed a pIC50 [1] of 4.51.
Compound `CC(C)C[C@H](N)C(=O)NS(=O)(=O)c1cccc(NC(=O)c2ccccc2)c1` has a pIC50 [1] of 5.03.
Work on `COc1cccc(-c2cccc(C(=O)Nc3cccc(S(=O)(=O)NC(=O)[C@@H](N)CC(C)C)c3)c2)c1` yielded a pIC50 [1] of 5.44.
`CC(C)C[C@H](N)C(=O)NS(=O)(=O)c1ccc(NC(=O)c2ccccc2)cc1` gave a pIC50 [1] of 4.02.
`CC(C)C[C@H](N)C(=O)NS(=O)(=O)c1ccc(NC(=O)c2ccc(Cl)cc2)cc1` showed a pIC50 [1] of 3.94.
For `CC(C)C[C@H](N)C(=O)NS(=O)(=O)c1cccc(NC(=O)c2ccc(F)cc2)c1`, the pIC50 [1] was 5.19.
With `CC(C)C[C@H](N)C(=O)NS(=O)(=O)c1ccc(NC(=O)c2ccc([N+](=O)[O-])cc2)cc1` the pIC50 [1] was 4.49.
For `CC(C)C[C@H](N)C(=O)NS(=O)(=O)c1ccc(NC(=O)c2cccc(Cl)c2)cc1`, the pIC50 [1] was 4.37.
With `CC(C)C[C@H](N)C(=O)NS(=O)(=O)c1ccc(NC(=O)c2cccc([N+](=O)[O-])c2)cc1` the pIC50 [1] was < 3.00.
